{
  "source": "ChEMBL document CHEMBL1955770",
  "about": "“Inhibition of S/G2 phase CDK4 reduces mitotic fidelity” (J Biol Chem, 2006)",
  "key": {"HeLa [1]": {"test_system": "HeLa", "test": "Cell cycle arrest in human HeLa cells assessed as accumulation at S phase at 2 uM treated 4 hr and measured 10 hr post double thymidine-synchrony release using propidium iodide staining by FACS analysis (reference value: 1 %)", "type": "functional", "outline": "(§1)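 Cells harvested at set times post-release, fixed in 70% ethanol, stained with 5 μg/ml propidium iodide plus 0.5 mg/ml RNase A, and analysed by flow cytometry. Cell-cycle phase fractions calculated by ModFit.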"}, "HeLa [2]": {"test_system": "HeLa", "test": "Cell cycle arrest in synchronized human HeLa cells assessed as delay in mitotic entry at 2 uM by time-lapse microscopy (reference value: 8-9 hrs)", "type": "functional"}, "HeLa [3]": {"test_system": "HeLa", "test": "Cell cycle arrest in human HeLa cells assessed as accumulation at G2/M phase at 2 uM treated 4 hr and measured 10 hr post double thymidine-synchrony release using propidium iodide staining by FACS analysis (reference value: 31 %)", "type": "functional", "outline": "as §1"}, "RKO": {"test_system": "RKO", "test": "Toxicity in human RKO cells at 8 uM by MTT assay", "type": "cell-based"}, "[4]": {"test": "Cell cycle arrest in human SK-MEL-13 cells assessed as accumulation at S phase at 2 uM treated 1 hr and measured 12 hr post double hydroxyurea-synchrony release using propidium iodide staining by FACS analysis (reference value: 10 %)", "type": "functional, cell-based", "outline": "(§2)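 SK-Mel-13 cells synchronized with 2 mM hydroxyurea, then treated with 2 μM CDK4 inhibitor or left untreated 1 h after release. Harvested at indicated times post-release, ethanol-fixed, propidium iodide/RNase stained, and DNA content read by FACS. Proportions of G1, S and G2/M cells derived with ModFit.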"}, "[5]": {"test": "Cell cycle arrest in human SK-MEL-13 cells assessed as time taken to reach peak mitosis at 2 uM treated 1 hr and post double hydroxyurea-synchrony release using propidium iodide staining by FACS analysis", "type": "functional, cell-based", "outline": "as §2"}, "HeLa [6]": {"test_system": "HeLa", "test": "Cell cycle arrest at G2 phase in human HeLa cells assessed as delay in phosphotyrosine 15 CDK1 accumulation at 2 uM treated at early S phase measured after 6-14 hr post thymidine-synchrony release by immunoblot method", "type": "functional, cell-based", "outline": "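HeLa cells synchronized by double thymidine block and released, treated with 2 μM inhibitor in early S phase, or left untreated. Harvested at set times after release, lysed in NETN with phosphatase and protease inhibitors, run on SDS-PAGE and immunoblotted for cyclin B1 and phosphotyrosine 15 CDK1/2, with cyclin D3 as loading control. Detection by HRP secondary and ECL.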"}, "[7]": {"test": "Cell cycle arrest in human SK-MEL-13 cells assessed as accumulation at G2/M phase at 2 uM treated 1 hr and measured 8 hr post double hydroxyurea-synchrony release using propidium iodide staining by FACS analysis (reference value: 16 %)", "type": "functional, cell-based", "outline": "as §2"}, "NCI-H460": {"test_system": "NCI-H460", "test": "Toxicity in human H460a cells at IC50 after 3 days by MTT assay", "type": "cell-based", "settings": "nci-h460, 72 h"}, "MDA-MB-435": {"test_system": "MDA-MB-435", "test": "Toxicity in human MDA-MB-435 cells at IC50 after 3 days by MTT assay", "type": "cell-based", "settings": "mda-mb-435, 72 h"}, "HeLa [8]": {"test_system": "HeLa", "test": "Cell cycle arrest at G2 phase in human HeLa cells at 2 uM treated 8 hr and measured 12 hr post-synchrony release using Propidium iodide staining by FACS analysis in presence of ATM/ATR signaling inhibitor caffiene", "type": "functional, cell-based"}, "A2058": {"test_system": "A2058", "test": "Cell cycle arrest in human A2058 cells assessed as accumulation at G1 phase at 2 uM treated 1 hr and measured 10 hr post double hydroxyurea-synchrony release using propidium iodide staining by FACS analysis", "type": "functional"}, "COLO 205": {"test_system": "COLO 205", "test": "Toxicity in human COLO205 cells at IC50 after 3 days by MTT assay", "type": "cell-based", "settings": "colo 205, 72 h"}, "HCT-116 [9]": {"test_system": "HCT-116", "test": "Cell cycle arrest in Rb-competent human HCT116 cells assessed as […] at IC50 after 24 hrs using BrdUrd staining by FACS analysis (Rvb =38 %)", "type": "functional"}, "HCT-116 [10]": {"test_system": "HCT-116", "test": "Antiproliferative activity against human HCT116 cells assessed as inhibition of S phase after 48 hrs by MTT assay", "type": "functional, cell-based", "settings": "HCT-116, 48 h", "outline": "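Cells grown in DMEM with 3 mM HEPES and 10% Serum Supreme at 37 °C, 5% CO2. Proliferation read by MTT assay 48 h after drug addition; IC50 given as mean of two separate determinations, each in duplicate.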"}, "HeLa [11]": {"test_system": "HeLa", "test": "Induction of abberent mitosis in synchronized human HeLa cells expressing GFP-H2B assessed as micronuclei formation at 2 uM treated 1 hr and measured 12 hr post thymidine-synchrony release by time-lapse microscopy", "type": "functional, cell-based"}, "HeLa [12]": {"test_system": "HeLa", "test": "Cell cycle arrest in human HeLa cells assessed as accumulation at G1 phase at 2 uM treated 2 hr and measured 8 hr post double thymidine-synchrony release using propidium iodide staining by FACS analysis (reference value: 6 %)", "type": "functional"}, "[13]": {"target": "Mitogen-activated protein kinase 3 (Homo sapiens, UniProt P27361)", "sequence (P27361 whole entry)": "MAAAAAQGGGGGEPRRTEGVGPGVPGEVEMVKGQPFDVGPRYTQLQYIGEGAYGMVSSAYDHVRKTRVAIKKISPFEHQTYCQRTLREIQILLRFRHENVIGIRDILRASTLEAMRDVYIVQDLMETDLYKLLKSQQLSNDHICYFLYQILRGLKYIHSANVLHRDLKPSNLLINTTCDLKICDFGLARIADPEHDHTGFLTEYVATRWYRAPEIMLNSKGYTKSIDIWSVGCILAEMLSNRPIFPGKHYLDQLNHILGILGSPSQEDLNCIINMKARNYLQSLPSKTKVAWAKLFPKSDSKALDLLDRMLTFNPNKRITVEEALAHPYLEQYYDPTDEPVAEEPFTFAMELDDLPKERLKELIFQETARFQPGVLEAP", "test": "Inhibition of ERK1 using fluorescent substrate by IMAP assay", "outline": "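Run in-house using IMAP: phosphorylated fluorescent peptide substrate binds preferentially to immobilized metal beads, which quantifies kinase activity. ATP at 3× the Km of each enzyme.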"}, "HeLa [14]": {"test_system": "HeLa", "test": "Induction of abberent mitosis in human HeLa cells expressing GFP-H2B assessed as low survivin staining cells at 2 uM by immunofluorescence method (reference value: 9%)", "type": "functional"}, "HeLa [15]": {"test_system": "HeLa", "test": "Cell cycle arrest in human HeLa cells assessed as accumulation at G2/M phase at 2 uM treated 2 hr and measured 8 hr post double thymidine-synchrony release using propidium iodide staining by FACS analysis (reference value: 86 %)", "type": "functional", "outline": "as §1"}, "HeLa [16]": {"test_system": "HeLa", "test": "Cell cycle arrest in human HeLa cells assessed as accumulation at S phase at 2 uM treated 6 hr and measured 8 hr post double thymidine-synchrony release using propidium iodide staining by FACS analysis (reference value: 8 %)", "type": "functional", "outline": "as §1"}, "[17]": {"target": "Cyclin-dependent kinase 4 (Homo sapiens) (UniProt P11802)", "sequence (P11802 whole entry)": "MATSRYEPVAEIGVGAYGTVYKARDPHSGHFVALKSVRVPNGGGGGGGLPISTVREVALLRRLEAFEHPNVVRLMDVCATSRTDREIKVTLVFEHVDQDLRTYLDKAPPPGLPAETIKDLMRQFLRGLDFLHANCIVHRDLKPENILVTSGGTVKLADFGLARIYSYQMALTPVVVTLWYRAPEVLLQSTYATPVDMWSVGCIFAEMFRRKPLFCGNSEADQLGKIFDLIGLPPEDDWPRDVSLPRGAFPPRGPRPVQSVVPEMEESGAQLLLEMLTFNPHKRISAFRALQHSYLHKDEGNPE", "test": "Inhibition of CDK4-mediated Rb phosphorylation at ser 795 in human HCT116 cells at 3 times IC90 after 4 hrs by immunoblot analysis", "type": "cell-based", "settings": "HCT-116", "outline": "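Asynchronous HCT-116 cells (DMEM, 3 mM HEPES, 10% serum, 37 °C, 5% CO₂) were given increasing inhibitor doses for 4 or 24 h. Lysis in NETN with phosphatase and protease inhibitors, then SDS-PAGE, nitrocellulose transfer and immunoblot for phospho-Rb (Ser-795) with HRP secondary and chemiluminescence.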"}, "[18]": {"target": "Tyrosine-protein kinase TXK (Homo sapiens) (UniProt P42681)", "sequence (P42681 whole entry)": "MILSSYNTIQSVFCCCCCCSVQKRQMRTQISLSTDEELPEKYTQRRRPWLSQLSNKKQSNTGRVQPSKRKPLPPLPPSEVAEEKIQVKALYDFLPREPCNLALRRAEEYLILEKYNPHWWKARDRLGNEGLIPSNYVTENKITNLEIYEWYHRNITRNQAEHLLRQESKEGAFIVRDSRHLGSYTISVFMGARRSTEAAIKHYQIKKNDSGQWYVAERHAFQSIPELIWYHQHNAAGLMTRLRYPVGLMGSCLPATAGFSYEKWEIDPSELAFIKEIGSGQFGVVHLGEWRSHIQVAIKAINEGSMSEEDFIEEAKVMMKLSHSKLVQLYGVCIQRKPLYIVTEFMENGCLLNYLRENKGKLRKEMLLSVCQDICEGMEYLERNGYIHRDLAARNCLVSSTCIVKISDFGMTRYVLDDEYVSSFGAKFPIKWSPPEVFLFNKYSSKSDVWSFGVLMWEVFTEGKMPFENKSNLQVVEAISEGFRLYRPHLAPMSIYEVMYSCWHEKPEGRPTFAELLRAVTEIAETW", "test": "Inhibition of TXK at 1 uM"}, "[19]": {"target": "Calcium/calmodulin-dependent protein kinase type 1D (Homo sapiens) (UniProt Q8IU85)", "sequence (Q8IU85 whole entry, looked up)": "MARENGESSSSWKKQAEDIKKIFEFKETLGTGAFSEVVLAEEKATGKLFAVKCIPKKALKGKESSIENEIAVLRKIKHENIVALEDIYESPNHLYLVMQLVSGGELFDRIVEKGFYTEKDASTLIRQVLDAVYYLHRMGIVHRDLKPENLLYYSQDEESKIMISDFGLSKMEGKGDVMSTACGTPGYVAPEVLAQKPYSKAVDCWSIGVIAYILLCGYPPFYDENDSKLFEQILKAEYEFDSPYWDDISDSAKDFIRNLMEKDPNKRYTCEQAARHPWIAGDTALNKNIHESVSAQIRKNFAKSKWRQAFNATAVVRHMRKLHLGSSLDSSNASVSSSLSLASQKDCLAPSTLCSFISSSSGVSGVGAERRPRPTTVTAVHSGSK", "test": "Inhibition of CAMK1D at 1 uM", "outline": "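Competition binding screen across a kinase panel with compound at 1 μM. Read-out is % competition. Kinases not hit at this concentration were scored '<50'. No Kd was determined for hits.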"}, "[20]": {"target": "Tyrosine-protein kinase Fes/Fps (Homo sapiens) (UniProt P07332)", "sequence (P07332 whole entry)": "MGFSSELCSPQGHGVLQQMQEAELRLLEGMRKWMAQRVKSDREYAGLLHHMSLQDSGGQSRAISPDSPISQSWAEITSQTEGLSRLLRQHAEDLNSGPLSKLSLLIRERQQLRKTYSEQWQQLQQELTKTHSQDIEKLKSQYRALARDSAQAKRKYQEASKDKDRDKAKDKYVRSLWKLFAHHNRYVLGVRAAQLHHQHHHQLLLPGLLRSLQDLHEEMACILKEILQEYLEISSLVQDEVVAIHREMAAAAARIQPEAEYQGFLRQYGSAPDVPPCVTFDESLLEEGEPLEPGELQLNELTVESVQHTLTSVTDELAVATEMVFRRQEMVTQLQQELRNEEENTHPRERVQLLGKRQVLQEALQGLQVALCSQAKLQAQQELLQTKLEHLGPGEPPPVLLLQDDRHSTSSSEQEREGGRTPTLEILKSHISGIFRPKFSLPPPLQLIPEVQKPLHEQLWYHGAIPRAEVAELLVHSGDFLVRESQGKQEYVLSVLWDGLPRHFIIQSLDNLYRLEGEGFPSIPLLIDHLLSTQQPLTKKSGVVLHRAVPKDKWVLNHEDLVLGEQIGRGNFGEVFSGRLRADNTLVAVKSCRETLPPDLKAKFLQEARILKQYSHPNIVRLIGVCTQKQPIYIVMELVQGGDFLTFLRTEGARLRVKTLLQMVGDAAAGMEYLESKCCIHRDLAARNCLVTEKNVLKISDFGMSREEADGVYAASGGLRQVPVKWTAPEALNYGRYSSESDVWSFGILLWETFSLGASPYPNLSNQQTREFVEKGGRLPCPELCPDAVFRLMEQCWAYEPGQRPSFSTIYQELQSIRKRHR", "test": "Inhibition of FES at 1 uM"}, "[21]": {"target": "Tyrosine-protein kinase Fyn (Homo sapiens) (UniProt P06241)", "sequence (P06241 2-537 limits assumed)": "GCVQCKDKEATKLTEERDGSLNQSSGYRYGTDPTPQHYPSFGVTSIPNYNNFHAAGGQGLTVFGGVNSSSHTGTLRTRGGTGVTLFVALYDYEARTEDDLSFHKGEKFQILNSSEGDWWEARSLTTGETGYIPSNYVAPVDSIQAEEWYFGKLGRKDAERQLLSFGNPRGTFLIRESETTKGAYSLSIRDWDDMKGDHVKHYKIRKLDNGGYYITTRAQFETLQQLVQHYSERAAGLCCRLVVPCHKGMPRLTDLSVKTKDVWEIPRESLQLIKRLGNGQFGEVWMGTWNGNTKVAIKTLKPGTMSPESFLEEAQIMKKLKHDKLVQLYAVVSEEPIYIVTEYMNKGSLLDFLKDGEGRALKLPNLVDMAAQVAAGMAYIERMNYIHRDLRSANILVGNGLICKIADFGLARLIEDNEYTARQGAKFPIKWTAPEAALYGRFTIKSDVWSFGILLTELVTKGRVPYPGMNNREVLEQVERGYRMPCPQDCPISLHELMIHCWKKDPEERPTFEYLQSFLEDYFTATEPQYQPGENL", "test": "Inhibition of FYN at 1 uM"}, "[22]": {"target": "Ephrin type-A receptor 2 (Homo sapiens) (UniProt P29317)", "sequence (P29317 whole entry)": "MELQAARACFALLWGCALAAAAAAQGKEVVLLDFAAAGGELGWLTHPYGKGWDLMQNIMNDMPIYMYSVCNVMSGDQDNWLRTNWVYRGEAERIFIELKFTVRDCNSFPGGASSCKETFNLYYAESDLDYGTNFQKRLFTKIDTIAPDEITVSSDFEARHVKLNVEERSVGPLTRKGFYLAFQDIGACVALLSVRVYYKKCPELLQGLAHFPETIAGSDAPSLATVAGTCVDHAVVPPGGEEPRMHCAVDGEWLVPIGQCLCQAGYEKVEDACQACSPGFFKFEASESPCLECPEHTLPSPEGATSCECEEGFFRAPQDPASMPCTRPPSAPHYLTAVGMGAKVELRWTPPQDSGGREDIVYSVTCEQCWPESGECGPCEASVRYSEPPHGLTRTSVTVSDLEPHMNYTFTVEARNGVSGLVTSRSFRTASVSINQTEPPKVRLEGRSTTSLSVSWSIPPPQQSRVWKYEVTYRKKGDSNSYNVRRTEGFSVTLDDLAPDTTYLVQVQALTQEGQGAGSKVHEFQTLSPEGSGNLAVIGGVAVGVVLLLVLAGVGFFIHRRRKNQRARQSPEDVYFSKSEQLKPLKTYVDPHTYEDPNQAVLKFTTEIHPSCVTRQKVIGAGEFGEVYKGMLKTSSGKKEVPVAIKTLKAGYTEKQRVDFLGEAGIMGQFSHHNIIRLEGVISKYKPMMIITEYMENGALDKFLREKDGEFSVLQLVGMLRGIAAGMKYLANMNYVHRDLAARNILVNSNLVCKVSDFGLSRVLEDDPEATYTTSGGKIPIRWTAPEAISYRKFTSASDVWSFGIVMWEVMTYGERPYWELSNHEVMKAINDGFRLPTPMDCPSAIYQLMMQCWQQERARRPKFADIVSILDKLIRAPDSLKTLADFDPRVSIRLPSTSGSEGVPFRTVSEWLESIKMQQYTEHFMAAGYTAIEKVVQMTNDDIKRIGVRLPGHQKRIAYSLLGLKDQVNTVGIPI", "test": "Inhibition of EPHA2 at 1 uM"}, "[23]": {"target": "Serine/threonine-protein kinase Nek2 (Homo sapiens) (UniProt P51955)", "sequence (P51955 whole entry)": "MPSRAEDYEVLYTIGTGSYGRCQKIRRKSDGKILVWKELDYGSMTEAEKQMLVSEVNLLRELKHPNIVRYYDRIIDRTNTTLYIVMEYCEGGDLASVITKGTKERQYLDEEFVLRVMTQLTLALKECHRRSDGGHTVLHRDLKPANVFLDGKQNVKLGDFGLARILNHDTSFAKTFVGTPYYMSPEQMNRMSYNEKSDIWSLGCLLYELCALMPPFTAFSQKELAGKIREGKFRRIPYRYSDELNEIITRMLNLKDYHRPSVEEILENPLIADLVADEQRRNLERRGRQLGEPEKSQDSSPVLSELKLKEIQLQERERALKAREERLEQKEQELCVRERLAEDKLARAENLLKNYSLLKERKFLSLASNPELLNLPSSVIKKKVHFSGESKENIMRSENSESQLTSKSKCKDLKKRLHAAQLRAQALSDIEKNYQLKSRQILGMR", "test": "Inhibition of NEK2 at 1 uM"}},
  "note": "Activity calls are given as the source filed them. No cut-off for these calls is given here.",
  "data": [
    {"smiles": "COc1cccc(C(=O)c2sc(Nc3ccc(N4CCN(C(C)C)CC4)cc3)nc2N)c1", "values": [
      {"measurement": "Activity", "setting": "HeLa [1]", "result": 0, "unit": "%"},
      {"measurement": "Time", "setting": "HeLa [2]", "result": 11, "unit": "h"},
      {"measurement": "Activity", "setting": "HeLa [3]", "result": 88, "unit": "%"},
      {"measurement": "Activity", "setting": "RKO", "result": "Toxic"},
      {"measurement": "Activity", "setting": "[4]", "result": 10, "unit": "%"},
      {"measurement": "TIME", "setting": "[5]", "result": 10, "unit": "h"},
      {"measurement": "Activity", "setting": "HeLa [6]", "result": "Active"},
      {"measurement": "Activity", "setting": "[7]", "result": 70, "unit": "%"},
      {"measurement": "Activity", "setting": "NCI-H460", "result": "Toxic"},
      {"measurement": "Activity", "setting": "MDA-MB-435", "result": "Toxic"},
      {"measurement": "Activity", "setting": "HeLa [8]", "result": "Active"},
      {"measurement": "Activity", "setting": "A2058", "result": 7, "unit": "%"},
      {"measurement": "Activity", "setting": "COLO 205", "result": "Toxic"},
      {"measurement": "Activity", "setting": "HCT-116 [9]", "result": 20, "unit": "%"},
      {"measurement": "IC50", "setting": "HCT-116 [10]", "result": 1.1, "unit": "µM"},
      {"measurement": "Activity", "setting": "HeLa [11]", "result": "Active"},
      {"measurement": "Activity", "setting": "HeLa [12]", "result": 7, "unit": "%"},
      {"measurement": "IC50", "setting": "[13]", "result": "> 100", "unit": "µM"},
      {"measurement": "Activity", "setting": "HeLa [14]", "result": 18, "unit": "%"},
      {"measurement": "Activity", "setting": "HeLa [15]", "result": 84, "unit": "%"},
      {"measurement": "Activity", "setting": "HeLa [16]", "result": 5, "unit": "%"},
      {"measurement": "inhibition", "setting": "[17]", "result": "Active"}
    ]},
    {"smiles": "CN1CCN(c2ccc(Nc3nc(N)c(C(=O)c4ccc5c(c4)OCCO5)s3)cc2)CC1", "values": [
      {"measurement": "Activity", "setting": "HeLa [1]", "result": 0, "unit": "%"},
      {"measurement": "inhibition", "setting": "[18]", "result": "< 50", "unit": "%"},
      {"measurement": "Time", "setting": "HeLa [2]", "result": 11, "unit": "h"},
      {"measurement": "inhibition", "setting": "[19]", "result": "< 50", "unit": "%"},
      {"measurement": "Activity", "setting": "HeLa [3]", "result": 88, "unit": "%"},
      {"measurement": "Activity", "setting": "RKO", "result": "Toxic"},
      {"measurement": "Activity", "setting": "[4]", "result": 10, "unit": "%"},
      {"measurement": "TIME", "setting": "[5]", "result": 10, "unit": "h"},
      {"measurement": "inhibition", "setting": "[20]", "result": "< 50", "unit": "%"},
      {"measurement": "Activity", "setting": "HeLa [6]", "result": "Active"},
      {"measurement": "Activity", "setting": "[7]", "result": 70, "unit": "%"},
      {"measurement": "Activity", "setting": "NCI-H460", "result": "Toxic"},
      {"measurement": "Activity", "setting": "MDA-MB-435", "result": "Toxic"},
      {"measurement": "inhibition", "setting": "[21]", "result": "< 50", "unit": "%"},
      {"measurement": "Activity", "setting": "HeLa [8]", "result": "Active"},
      {"measurement": "Activity", "setting": "A2058", "result": 7, "unit": "%"},
      {"measurement": "Activity", "setting": "COLO 205", "result": "Toxic"},
      {"measurement": "Activity", "setting": "HCT-116 [9]", "result": 20, "unit": "%"},
      {"measurement": "IC50", "setting": "HCT-116 [10]", "result": 3.85, "unit": "µM"},
      {"measurement": "Activity", "setting": "HeLa [11]", "result": "Active"},
      {"measurement": "Activity", "setting": "HeLa [12]", "result": 7, "unit": "%"},
      {"measurement": "inhibition", "setting": "[22]", "result": "< 50", "unit": "%"},
      {"measurement": "IC50", "setting": "[13]", "result": "> 100", "unit": "µM"},
      {"measurement": "Activity", "setting": "HeLa [14]", "result": 18, "unit": "%"},
      {"measurement": "Activity", "setting": "HeLa [15]", "result": 84, "unit": "%"},
      {"measurement": "inhibition", "setting": "[23]", "result": "< 50", "unit": "%"},
      {"measurement": "Activity", "setting": "HeLa [16]", "result": 5, "unit": "%"},
      {"measurement": "inhibition", "setting": "[17]", "result": "Active"}
    ]}
  ]
}
